Measurements taken from PubChem BioAssay AID624017 (Broad Institute, 2012).

Tested on: ldlA[mSR-BI] cells, [3H]cholesterol efflux to HDL
Test: inhibitors of SR-BI-mediated cholesterol efflux to HDL, dose response, mechanism study for SR-BI HDL uptake inhibitor project, ldlA[mSR-BI] cells, [3H]cholesterol, powder samples, set 2 (AID 624017)
Method in brief: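 Dosing – 0.5% DMSO vehicle · Material – ldlA[mSR-BI] cells prelabelled with [3H]cholesterol · Incubation – 2-day label, 24 h equilibration, 1 h compound pretreatment, 2 h efflux · Signal – scintillation counting of medium and lysate [3H] · Probe or stimulus – HDL as cholesterol acceptor, 100 µg/mL final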

CC(C)NC(=O)Nc1ccc2c(c1)C(=O)N([C@H](C)CO)C[C@@H](C)[C@H](CN(C)S(=O)(=O)c1ccc(Cl)cc1)O2
IC50: 250 nM
